Experiments:
[1] = biological target: T1, Adenosine receptor A3 (Homo sapiens) (UniProt P0DMS8); assay: Displacement of [3H]NECA from human recombinant adenosine A3 receptor expressed in CHO cells at 1 uM; assay type: cell-based
T1 sequence (whole entry): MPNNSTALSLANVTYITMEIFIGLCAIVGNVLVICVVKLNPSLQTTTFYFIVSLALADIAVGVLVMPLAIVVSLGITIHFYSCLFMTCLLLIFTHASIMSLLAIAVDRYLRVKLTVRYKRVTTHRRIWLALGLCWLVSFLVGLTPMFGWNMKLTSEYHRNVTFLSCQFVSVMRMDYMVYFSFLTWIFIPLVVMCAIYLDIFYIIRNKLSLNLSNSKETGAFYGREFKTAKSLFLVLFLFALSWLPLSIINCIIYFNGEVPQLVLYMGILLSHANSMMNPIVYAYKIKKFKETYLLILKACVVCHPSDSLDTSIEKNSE
In short: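 Membranes from CHO cells expressing recombinant human A3 receptor incubated 120 min at 25 °C with 6 nM [3H]NECA and a single compound concentration, in duplicate, in Tris-HCl buffer. Nonspecific binding defined with R-PIA. Percent inhibition of specific binding recorded.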

[2] = biological target: Adenosine receptor A2a (Homo sapiens) (UniProt P29274); assay: Displacement of [3H]ZM-241385 from human recombinant adenosine A2A receptor expressed in CHO cells at 1 uM; assay type: cell-based
In short: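 Membranes from CHO cells expressing recombinant human A2A receptor incubated 120 min at 25 °C with 4 nM [3H]ZM241385 and a single compound concentration, in duplicate, in Tris-HCl buffer. Nonspecific binding defined with NECA. Percent inhibition of specific binding recorded.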

Adenosine receptor A1 = biological target: T2, Adenosine receptor A1 (Bos taurus, UniProt P28190); assay: Displacement of [3H]DPCPX from bovine cerebral cortex adenosine A1 receptor; assay type: tissue-based
T2 sequence (P28190 whole entry): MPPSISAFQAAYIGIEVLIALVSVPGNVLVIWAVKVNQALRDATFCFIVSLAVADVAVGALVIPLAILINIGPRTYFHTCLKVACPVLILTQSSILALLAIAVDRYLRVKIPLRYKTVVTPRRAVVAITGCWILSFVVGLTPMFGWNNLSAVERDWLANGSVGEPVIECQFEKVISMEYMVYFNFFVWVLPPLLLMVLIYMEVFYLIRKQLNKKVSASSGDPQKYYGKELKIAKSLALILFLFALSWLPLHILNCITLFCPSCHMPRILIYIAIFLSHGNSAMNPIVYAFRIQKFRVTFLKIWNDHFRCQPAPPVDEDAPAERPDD
In short: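 Nonspecific binding defined with CPA. Reaction stopped by dilution with ice-cold 50 mM Tris-HCl, then GF/C filtration and three washes. Bound radioactivity counted by liquid scintillation. Each test repeated until at least three consistent results were obtained and averaged for Ki.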

Chain of Adenosine receptor A2a (Homo sapiens) (P29274 whole entry): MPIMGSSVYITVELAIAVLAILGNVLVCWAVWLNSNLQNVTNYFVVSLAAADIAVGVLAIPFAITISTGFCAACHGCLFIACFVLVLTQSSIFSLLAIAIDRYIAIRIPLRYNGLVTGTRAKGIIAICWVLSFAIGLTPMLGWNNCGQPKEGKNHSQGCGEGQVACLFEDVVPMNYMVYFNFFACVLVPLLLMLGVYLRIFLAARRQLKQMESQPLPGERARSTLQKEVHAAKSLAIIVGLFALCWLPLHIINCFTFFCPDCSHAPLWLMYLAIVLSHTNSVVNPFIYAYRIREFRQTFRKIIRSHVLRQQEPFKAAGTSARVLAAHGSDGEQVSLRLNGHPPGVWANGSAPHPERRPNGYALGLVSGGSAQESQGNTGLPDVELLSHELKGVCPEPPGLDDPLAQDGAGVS

| SMILES | inhibition [1] | inhibition [2] | Ki (Adenosine receptor A1) |
| --- | --- | --- | --- |
| FC(F)(F)c1ccccc1Cn1nnc2c(NC3CCCCC3)nc(-c3ccccc3)nc21 | < 50% | < 50% | 0.0068 µM |
| Clc1ccccc1Cn1nnc2c(NC3CC3)nc(-c3ccccc3)nc21 | < 50% | < 50% | 0.011 µM |
| Fc1ccccc1Cn1nnc2c(NC3CCCC3)nc(-c3ccccc3)nc21 | < 50% | < 50% | 0.0067 µM |
| Fc1ccccc1Cn1nnc2c(NC3CCCCC3)nc(-c3ccccc3)nc21 | < 50% | < 50% | 0.00115 µM |
| c1ccc(Cn2nnc3c(NC4CCC4)nc(-c4ccccc4)nc32)cc1 | < 50% | < 50% | 0.005 µM |
| CC(O)CNc1nc(-c2ccccc2)nc2c1nnn2Cc1ccccc1Cl (stereo not given) | < 50% | < 50% | 0.032 µM |
| CNc1nc(-c2ccccc2)nc2c1nnn2Cc1ccccc1Cl | < 50% | < 50% | 0.191 µM |
| Clc1ccccc1Cn1nnc2c(NC3CCC3)nc(-c3ccccc3)nc21 | < 50% | < 50% | 0.024 µM |
| CCCCCCNc1nc(-c2ccccc2)nc2c1nnn2Cc1ccccc1C(F)(F)F | < 50% | < 50% | – |
| CCCCCCNc1nc(-c2ccccc2)nc2c1nnn2Cc1ccccc1Cl | < 50% | < 50% | 0.031 µM |
| CCCCCCNc1nc(-c2ccccc2)nc2c1nnn2Cc1ccccc1 | < 50% | < 50% | 0.0132 µM |
| CCCCNc1nc(-c2ccccc2)nc2c1nnn2Cc1ccccc1C(F)(F)F | < 50% | < 50% | 0.0065 µM |
| FC(F)(F)c1ccccc1Cn1nnc2c(NC3CC3)nc(-c3ccccc3)nc21 | < 50% | < 50% | 0.0078 µM |
| CNc1nc(-c2ccccc2)nc2c1nnn2Cc1ccccc1C(F)(F)F | < 50% | < 50% | 0.0149 µM |
| CNc1nc(-c2ccccc2)nc2c1nnn2Cc1ccccc1 | < 50% | < 50% | 0.353 µM |
| FC(F)(F)c1ccccc1Cn1nnc2c(NC3CCCC3)nc(-c3ccccc3)nc21 | < 50% | < 50% | 0.0006 µM |
| Clc1ccccc1Cn1nnc2c(NC3CCCC3)nc(-c3ccccc3)nc21 | < 50% | < 50% | 0.009 µM |
| c1ccc(Cn2nnc3c(NC4CC4)nc(-c4ccccc4)nc32)cc1 | < 50% | < 50% | 0.0113 µM |
| c1ccc(Cn2nnc3c(NC4CCCC4)nc(-c4ccccc4)nc32)cc1 | < 50% | < 50% | 0.011 µM |
| Clc1ccccc1Cn1nnc2c(NC3CCCCC3)nc(-c3ccccc3)nc21 | < 50% | < 50% | 0.034 µM |
| Fc1ccccc1Cn1nnc2c(NC3CC3)nc(-c3ccccc3)nc21 | < 50% | < 50% | 0.015 µM |

Results, then the compound that gave them:

| inhibition [1] | inhibition [2] | Ki (Adenosine receptor A1) | SMILES |
| --- | --- | --- | --- |
| < 50% | < 50% | 0.038 µM | OCCNc1nc(-c2ccccc2)nc2c1nnn2Cc1ccccc1 |
| < 50% | < 50% | – | CCNc1nc(-c2ccccc2)nc2c1nnn2Cc1ccccc1C(F)(F)F |
| < 50% | < 50% | 0.0037 µM | OCCCNc1nc(-c2ccccc2)nc2c1nnn2Cc1ccccc1F |
| < 50% | < 50% | 0.033 µM | OCCCNc1nc(-c2ccccc2)nc2c1nnn2Cc1ccccc1Cl |
| < 50% | < 50% | 0.054 µM | OCCNc1nc(-c2ccccc2)nc2c1nnn2Cc1ccccc1F |
| < 50% | < 50% | 0.011 µM | CCCCNc1nc(-c2ccccc2)nc2c1nnn2Cc1ccccc1 |
| < 50% | < 50% | – | CC(O)CNc1nc(-c2ccccc2)nc2c1nnn2Cc1ccccc1C(F)(F)F (stereo not given) |
| < 50% | < 50% | 0.463 µM | CCNc1nc(-c2ccccc2)nc2c1nnn2Cc1ccccc1Cl |
| < 50% | < 50% | 0.147 µM | OCCCNc1nc(-c2ccccc2)nc2c1nnn2Cc1ccccc1C(F)(F)F |
| < 50% | < 50% | 0.037 µM | CCCNc1nc(-c2ccccc2)nc2c1nnn2Cc1ccccc1 |
| < 50% | < 50% | 0.116 µM | OCCNc1nc(-c2ccccc2)nc2c1nnn2Cc1ccccc1Cl |
| < 50% | < 50% | 0.0214 µM | OCCCNc1nc(-c2ccccc2)nc2c1nnn2Cc1ccccc1 |
| < 50% | < 50% | 0.011 µM | CCNc1nc(-c2ccccc2)nc2c1nnn2Cc1ccccc1F |
| < 50% | < 50% | 0.079 µM | CCCCNc1nc(-c2ccccc2)nc2c1nnn2Cc1ccccc1Cl |
| < 50% | < 50% | 0.025 µM | CCCCCCNc1nc(-c2ccccc2)nc2c1nnn2Cc1ccccc1F |
| < 50% | < 50% | 0.0048 µM | CC(O)CNc1nc(-c2ccccc2)nc2c1nnn2Cc1ccccc1F (stereo not given) |
| < 50% | < 50% | 0.0032 µM | CCCNc1nc(-c2ccccc2)nc2c1nnn2Cc1ccccc1F |
| < 50% | < 50% | 0.091 µM | CCNc1nc(-c2ccccc2)nc2c1nnn2Cc1ccccc1 |
| < 50% | < 50% | 0.0075 µM | CC(O)CNc1nc(-c2ccccc2)nc2c1nnn2Cc1ccccc1 (stereo not given) |
| < 50% | < 50% | 0.025 µM | CNc1nc(-c2ccccc2)nc2c1nnn2Cc1ccccc1F |
| < 50% | < 50% | – | CCCNc1nc(-c2ccccc2)nc2c1nnn2Cc1ccccc1C(F)(F)F |
| < 50% | < 50% | 0.101 µM | CCCNc1nc(-c2ccccc2)nc2c1nnn2Cc1ccccc1Cl |
| < 50% | < 50% | – | OCCNc1nc(-c2ccccc2)nc2c1nnn2Cc1ccccc1C(F)(F)F |
| < 50% | < 50% | 0.0043 µM | CCCCNc1nc(-c2ccccc2)nc2c1nnn2Cc1ccccc1F |
